From ChEMBL document CHEMBL1139305, “Design, synthesis and pharmacological screening of novel antihypertensive agents using hybrid approach” (Bioorg Med Chem, 2009) come the findings set out here.

As a reminder, the EC50 is the concentration giving half of the maximal effect.

Experiment [1] deals with Rattus norvegicus. As to the kind of experiment: Cardiovascular effect in anaesthetized Wistar rat assessed as mean arterial pressure at 40 mg/kg, ip after 15 mins. The experiment is classed as functional, Artery. The note with it: route intraperitoneal. The essentials: (§1)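 Adult normotensive Wistar rats (250–300 g) under thiopental (60 mg/kg ip). Right carotid artery cannulated with a heparinised catheter (20 IU/mL in saline, flushed every 30 min) connected to a pressure transducer. Measurement began one hour after surgery. Compound given ip at 40 mg/kg in 0.5% methyl cellulose, with mean arterial pressure read at 0, 15, 30, 45 and 60 min.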

For experiment [2], the system named is Rattus norvegicus. As to the kind of experiment: Effect on heart rate in anesthetized Wistar rat assessed as number of P-Q-intervals at 40 mg/kg, ip after 15 mins by electrocardiography. The experiment is classed as functional. The note with it: route intraperitoneal. The essentials:
(§2)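 Wistar rats (250–300 g) anaesthetised with thiopental 60 mg/kg ip, then given compound ip at 40 mg/kg in 0.5% aqueous methyl cellulose. ECG recorded by transducer, with heart rate (beats/min) and P–Q, QRS and Q–T intervals (ms) taken at 0, 15, 30, 45 and 60 min after dosing.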

For experiment [3], the system named is Rattus norvegicus. Kind of experiment: Effect on heart rate in anesthetized Wistar rat assessed as number of QRS complex at 40 mg/kg, ip after 45 mins by electrocardiography. The class given is functional. As to conditions: route intraperitoneal. The gist of the method: as §2
For experiment [4], the species on record is Rattus norvegicus. As to the kind of experiment: NO release in Wistar rat by Griess reagent assay in presence of L-cysteine relative to control.
Experiment [5] has as its system Rattus norvegicus. As to the kind of experiment: Effect on heart rate in anesthetized Wistar rat assessed as number of beats per minutes at 40 mg/kg, ip after 45 mins by electrocardiography. The class given is functional. As to conditions: route intraperitoneal. The essentials:
as §2

For experiment [6], the system named is Rattus norvegicus. As to the kind of experiment: Effect on heart rate in anesthetized Wistar rat assessed as number of P-Q-intervals at 40 mg/kg, ip after 60 mins by electrocardiography. The class given is functional. The note with it: route intraperitoneal. The essentials: as §2
Experiment [7] relates to Rattus norvegicus. As to the kind of experiment: Cardiovascular effect in anaesthetized Wistar rat assessed as mean arterial pressure at 40 mg/kg, ip after 30 mins. The experiment is classed as functional, Artery. As to conditions: route intraperitoneal. The gist of the method:
as §1

The subject of experiment [8] is Rattus norvegicus. As to the kind of experiment: Effect on heart rate in anesthetized Wistar rat assessed as number of Q-T-intervals at 40 mg/kg, ip after 15 mins by electrocardiography. As to conditions: route intraperitoneal. The class given is functional. The essentials: as §2
In experiment [9] the test system is Rattus norvegicus. As to the kind of experiment: Effect on heart rate in anesthetized Wistar rat assessed as number of beats per minutes at 40 mg/kg, ip after 30 mins by electrocardiography. The class given is functional. The note with it: route intraperitoneal. The essentials:
as §2

The subject of experiment [10] is Rattus norvegicus. As to the kind of experiment: Effect on heart rate in anesthetized Wistar rat assessed as number of QRS complex at 40 mg/kg, ip after 60 mins by electrocardiography. The experiment is classed as functional. As to conditions: route intraperitoneal. The gist of the method:
as §2

The subject of experiment [11] is Rattus norvegicus. As to the kind of experiment: Effect on heart rate in anesthetized Wistar rat assessed as number of beats per minutes at 40 mg/kg, ip after 60 mins by electrocardiography. The experiment is classed as functional. The note with it: route intraperitoneal. The gist of the method: as §2
Experiment [12] has as its system Rattus norvegicus. As to the kind of experiment: Effect on heart rate in anesthetized Wistar rat assessed as number of beats per minutes at 40 mg/kg, ip after 15 mins by electrocardiography. The class given is functional. The note with it: route intraperitoneal. The gist of the method:
as §2

In experiment [13] the test system is Rattus norvegicus. As to the kind of experiment: Effect on heart rate in anesthetized Wistar rat assessed as number of P-Q-intervals at 40 mg/kg, ip after 45 mins by electrocardiography. The class given is functional. The note with it: route intraperitoneal. The gist of the method: as §2
The test system of experiment [14] is Rattus norvegicus. Kind of experiment: Effect on heart rate in anesthetized Wistar rat assessed as number of QRS complex at 40 mg/kg, ip after 15 mins by electrocardiography. The experiment is classed as functional. The note with it: route intraperitoneal. The gist of the method: as §2
In experiment [15] the test system is Rattus norvegicus. Kind of experiment: Effect on heart rate in anesthetized Wistar rat assessed as number of Q-T-intervals at 40 mg/kg, ip after 30 mins by electrocardiography. The experiment is classed as functional. The note with it: route intraperitoneal. The gist of the method: as §2
Experiment [16] has as its system Rattus norvegicus. Kind of experiment: Effect on heart rate in anesthetized Wistar rat assessed as number of Q-T-intervals at 40 mg/kg, ip after 45 mins by electrocardiography. As to conditions: route intraperitoneal. The experiment is classed as functional. The gist of the method: as §2
Experiment [17] relates to Rattus norvegicus. As to the kind of experiment: Effect on heart rate in anesthetized Wistar rat assessed as number of QRS complex at 40 mg/kg, ip after 30 mins by electrocardiography. The class given is functional. As to conditions: route intraperitoneal. The gist of the method:
as §2

Experiment [18] concerns Rattus norvegicus. As to the kind of experiment: Effect on heart rate in anesthetized Wistar rat assessed as number of P-Q-intervals at 40 mg/kg, ip after 30 mins by electrocardiography. The experiment is classed as functional. The note with it: route intraperitoneal. The essentials: as §2
Experiment [19] deals with Rattus norvegicus. As to the kind of experiment: Effect on heart rate in anesthetized Wistar rat assessed as number of Q-T-intervals at 40 mg/kg, ip after 60 mins by electrocardiography. The experiment is classed as functional. As to conditions: route intraperitoneal. The essentials:
as §2

In experiment [20] the test system is Rattus norvegicus. Kind of experiment: Cardiovascular effect in anaesthetized Wistar rat assessed as mean arterial pressure at 40 mg/kg, ip after 60 mins. The experiment is classed as functional, Artery. The note with it: route intraperitoneal. The gist of the method:
as §1

The test system of experiment [21] is Rattus norvegicus. Kind of experiment: Vasorelaxation activity […] assessed as inhibition of norepinephrine-induced contraction of aorta ring at 0.1 mg/ml. The class given is functional. The essentials: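 Isolated Wistar rat aorta rings in physiological salt solution at 37 °C, gassed 95% O2/5% CO2, isometric tension, 60 min equilibration. After contraction plateau, test compound (0.1 mg/mL) added cumulatively; EC50 (g/mL) derived from cumulative concentration–response curves against norepinephrine.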

Experiment [22] has as its system Rattus norvegicus. As to the kind of experiment: Cardiovascular effect in anaesthetized Wistar rat assessed as mean arterial pressure at 40 mg/kg, ip after 45 mins. As to conditions: route intraperitoneal. The class given is functional, Artery. The essentials:
as §1

The subject of experiment [23] is Rattus norvegicus. As to the kind of experiment: Antiarrhythmic activity in anaesthetized Wistar rat assessed as decrease in BaCl2-induced cardiac rhythm disturbance at 40 mg/kg, ip 60 mins before arrhythmogen challenge. Also on record: dose 40 mg/kg. The class given is functional, organism-based. The note with it: Heart. The essentials: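 Rats (thiopental 60 mg/kg ip anaesthesia) given test compound ip at 40 mg/kg, suspended in 0.5% aqueous methyl cellulose, 60 min before iv barium chloride (32 mg/kg) to evoke arrhythmia. Scored by reduction of rhythm disturbances (premature ventricular beats, ventricular tachycardia, fibrillation) and mortality.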

In brackets after ≈: the same amount, converted by molar mass. Activity calls are given as the source filed them. The calls are words filed in the database; no cut-off is given here.

As for `O=C(CO[N+](=O)[O-])NNC(=O)c1ccc(NCC(O)CN2C(=O)/C(=C/c3cccc([N+](=O)[O-])c3)S/C2=N/c2ccccc2)cc1` (stereo unspecified), the Activity came out at 87.32 mmHg in the experiment on Rattus norvegicus [1]; 57 with Rattus norvegicus [2]; 21.8 with Rattus norvegicus [3]; 302.16 with Rattus norvegicus [5]; 55.6 in the experiment with Rattus norvegicus [6]; 85.08 mmHg with Rattus norvegicus [7]. For the same molecule, the Activity was 71.4 in the experiment on Rattus norvegicus [8]; 295.46 in the experiment with Rattus norvegicus [9]; 20.4 with Rattus norvegicus [10]; 315.86 in the experiment on Rattus norvegicus [11]; 318.61 with Rattus norvegicus [12]; 56.2 in the experiment on Rattus norvegicus [13]. For the same molecule, the Activity in the experiment with Rattus norvegicus [14] was determined as 21.4; in the experiment with Rattus norvegicus [15] it was 72.4; with Rattus norvegicus [16], 71.8; in the experiment with Rattus norvegicus [17], 22.4; in the experiment on Rattus norvegicus [18] it was 57.8; in the experiment with Rattus norvegicus [19], 70.4. The Activity in the experiment on Rattus norvegicus [20] turned out to be 90.29 mmHg; in the experiment with Rattus norvegicus [22] it was 85.87 mmHg. The “% NO release” value in the experiment filed under Rattus norvegicus [4] is 0.21%. For the same molecule, the EC50 in the experiment with Rattus norvegicus [21] is 141 µg/mL (≈ 222 µM). For the same molecule, the outcome in the experiment on Rattus norvegicus [23] was inactive.

`O=C(CO[N+](=O)[O-])NNC(=O)c1ccc(NCC(O)CN2C(=O)/C(=C/c3ccc(O)cc3)S/C2=N/c2ccccc2)cc1` (stereo unspecified): the Activity was 79.52 mmHg in the experiment on Rattus norvegicus [1]; 55.2 in the experiment with Rattus norvegicus [2]; 22.4 in the experiment on Rattus norvegicus [3]; 258.51 in the experiment on Rattus norvegicus [5]; 54.8 in the experiment on Rattus norvegicus [6]; 68.96 mmHg in the experiment on Rattus norvegicus [7]. The Activity in the experiment on Rattus norvegicus [8] is recorded as 74.8; in the experiment with Rattus norvegicus [9], 272.68; in the experiment with Rattus norvegicus [10] it was 20.6; with Rattus norvegicus [11] it was 278.31; in the experiment on Rattus norvegicus [12], 290.03; with Rattus norvegicus [13], 56.2. The Activity is recorded as 20.4 in the experiment with Rattus norvegicus [14]; 76 with Rattus norvegicus [15]; 77.2 in the experiment with Rattus norvegicus [16]; 21.4 with Rattus norvegicus [17]; 56 in the experiment with Rattus norvegicus [18]; 74.4 in the experiment on Rattus norvegicus [19]. Besides, the figures for the Activity in the experiment with Rattus norvegicus [20] and in the experiment on Rattus norvegicus [22] were 77.31 mmHg and 63.34 mmHg, respectively. The “% NO release” value in the experiment listed under Rattus norvegicus [4] was found to be 0.3%. In addition, the 50% effective concentration (EC50) with Rattus norvegicus [21] turned out to be 32.4 µg/mL (≈ 53.3 µM). Further, the result in the experiment on Rattus norvegicus [23] was Active.
